Experimental data reported in paper PMC6766976 (Journal of Clinical Pharmacology, 2019).
Where two headings read alike, the source gives them in different places.

Tests used:
[1] = assay type: in vivo, human
[2] = Safety and tolerability assessments in the hepatic impairment study; assay type: in vivo, human; conditions: Single 15-mg dose
How it was run: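 Open-label, single-dose study in subjects with mild or moderate hepatic impairment (Child-Pugh) and normal-function controls. Subjects were confined from the day before dosing and given the oral extended-release test compound after a 10-hour fast, then fasted 4 h post-dose. Adverse events, hematology, blood chemistry, vital signs, ECGs and physical exams were monitored. Treatment-emergent events were tabulated per hepatic group by MedDRA class and term.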

[3] = Over the range of IR and ER doses evaluated in clinical studies; cited from earlier work
[4] = cited from earlier work
cytochrome P450 (CYP) 3A = conditions: cited from earlier work
[5] = cited from earlier work; remark: listed apart in the source
[6] = cited from earlier work; remark: listed apart in the source
plasma proteins = conditions: ref data on file at AbbVie; cited from earlier work
[7] = cited from earlier work; remark: listed apart in the source
JAK 1 = conditions: cited from earlier work
JAK 2 = conditions: cited from earlier work
JAK 3 = conditions: cited from earlier work
Tyk2 = conditions: cited from earlier work
[8] = Moderate hepatic impairment (outlier excluded)
[9] = Subjects with mild and moderate hepatic impairment
[10] = IR formulation, relative to upadacitinib alone

Question: For `CC[C@@H]1CN(C(=O)NCC(F)(F)F)C[C@@H]1c1cnc2cnc3[nH]ccc3n12` [upadacitinib], which “AUC lower compared with mean AUC in subjects with normal hepatic function” value ([1]; 1 subject in the moderate hepatic impairment group (excluded from analyses)) is on record?
Answer: approximately 70%

Question: What about the “Plasma concentration at 120 hours” value ([1]; All subjects and all groups, lower limit of quantitation 0.05 ng/mL) of the same compound?
Answer: below the assay limit of quantification

Question: And the “AUC central value higher compared with normal hepatic function” value ([1]; Mild hepatic impairment)?
Answer: 28%

Question: What about the “Cmax central value compared with normal hepatic function” value ([1]; Mild hepatic impairment) of the same compound?
Answer: similar

Question: And the “β (terminal-phase elimination rate constant) versus normal hepatic function” value ([1]; Mild hepatic impairment, ANCOVA)?
Answer: no statistically significant difference

Question: And the “AUC central value higher compared with normal hepatic function” value [1, 8]?
Answer: 24%

Question: What about the “Cmax central value higher compared with normal hepatic function” value [1, 8] of the same compound?
Answer: 43%

Question: And the “Increase in upadacitinib exposure, AUC” value [1, 9]?
Answer: < 30%

Question: And the “Increase in upadacitinib exposure, Cmax” value [1, 9]?
Answer: < 45%

Question: What about the “Changes in vital signs or hematology measurements” value [2] of the same compound?
Answer: No clinically significant changes

Question: What about the Tolerability ([2]; all subjects) of the same compound?
Answer: well tolerated

Question: What about the “Plasma exposure dose and time dependence” value [3] of the same compound?
Answer: approximately dose proportional and time independent

Question: What about the “Dose eliminated unchanged in urine” value ([4]; IR dose) of the same compound?
Answer: Approximately 20%

Question: And the “Dose eliminated in urine and feces as metabolites” value ([4]; ref data on file at AbbVie)?
Answer: approximately 30%

Question: And the “Substrate status for cytochrome P450 (CYP) 3A” value (cytochrome P450 (CYP) 3A; Evaluated in phase 1 drug-interaction study with ketoconazole)?
Answer: nonsensitive substrate

Question: What about the “Increase in plasma AUC with coadministration of ketoconazole” value (cytochrome P450 (CYP) 3A; [10]) of the same compound?
Answer: 75%

Question: What about the “Increase in plasma Cmax with coadministration of ketoconazole” value (cytochrome P450 (CYP) 3A; [10]) of the same compound?
Answer: 70%

Question: And the “Increase in upadacitinib exposure with a high-fat meal” value [5]?
Answer: Approximately 20%

Question: What about the “AUC higher compared with normal renal function” value ([6]; Mild renal impairment) of the same compound?
Answer: 18%

Question: What about the “Cmax compared with normal renal function” value ([6]; Mild, moderate and severe renal impairment) of the same compound?
Answer: similar

Question: And the “AUC higher compared with normal renal function” value ([6]; Moderate renal impairment)?
Answer: 33%

Question: What about the “AUC higher compared with normal renal function” value ([6]; Severe renal impairment) of the same compound?
Answer: 44%

Question: And the Plasma protein binding (plasma proteins)?
Answer: not extensively bound to plasma proteins

Question: And the “Impact of baseline AST, ALT and bilirubin on upadacitinib exposure” value ([7]; Phase 1 to 3 studies, healthy subjects and subjects with RA)?
Answer: no impact

Question: And the “Correlation of CYP2D6 metabolic phenotype with upadacitinib clearance” value [7]?
Answer: not correlated

Question: And the “Effect of age, weight, sex, race and ethnicity on upadacitinib exposure” value [7]?
Answer: no clinically relevant effect

Question: And the “Inhibition of JAK 1” value (JAK 1)?
Answer: potently inhibits

Question: And the “Potency against JAK 2 compared with JAK 1” value (JAK 2)?
Answer: less potent

Question: And the “Potency against JAK 3 compared with JAK 1” value (JAK 3)?
Answer: less potent

Question: What about the “Potency against Tyk2 compared with JAK 1” value (Tyk2) of the same compound?
Answer: less potent
